Assay outcomes from PubChem.
TRPC6 inh: mouse TRPC6 channel inhibitors, primary screen, cell-based, HEK293, membrane potential dye; 310,000 tested, 1.1% active; ACh-evoked depolarization; active compounds read low; Short transient receptor potential channel 6 (Mus musculus), Q61143; B-score at 10 µM;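 active = B-score under library mean minus 3 SD, initial fluorescence not abnormally high, positive integrated signal ratio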;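 note: B-score derived from integrated fluorescence ratio over the kinetic read; more negative B-score means stronger inhibition of depolarization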
TRPC4 potent: positive allosteric modulators of TRPC4, primary screen, cell-based, mouse TRPC4beta, HEK293 mu-opioid, Fluo-4 calcium; Short transient receptor potential channel 4 (Mus musculus), Q9QUQ5; 310,000 tested, 0.42% active; B-score at 10 µM; DAMGO EC20, Fluo-4 Ca2+ flux; active compounds read high; AID 2227, 2009;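 active = B-score of calcium response area above 5 SD of library B-scores, with initial fluorescence ratio within 5 SD of library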
Target sequence (Q9QUQ5 whole entry, looked up): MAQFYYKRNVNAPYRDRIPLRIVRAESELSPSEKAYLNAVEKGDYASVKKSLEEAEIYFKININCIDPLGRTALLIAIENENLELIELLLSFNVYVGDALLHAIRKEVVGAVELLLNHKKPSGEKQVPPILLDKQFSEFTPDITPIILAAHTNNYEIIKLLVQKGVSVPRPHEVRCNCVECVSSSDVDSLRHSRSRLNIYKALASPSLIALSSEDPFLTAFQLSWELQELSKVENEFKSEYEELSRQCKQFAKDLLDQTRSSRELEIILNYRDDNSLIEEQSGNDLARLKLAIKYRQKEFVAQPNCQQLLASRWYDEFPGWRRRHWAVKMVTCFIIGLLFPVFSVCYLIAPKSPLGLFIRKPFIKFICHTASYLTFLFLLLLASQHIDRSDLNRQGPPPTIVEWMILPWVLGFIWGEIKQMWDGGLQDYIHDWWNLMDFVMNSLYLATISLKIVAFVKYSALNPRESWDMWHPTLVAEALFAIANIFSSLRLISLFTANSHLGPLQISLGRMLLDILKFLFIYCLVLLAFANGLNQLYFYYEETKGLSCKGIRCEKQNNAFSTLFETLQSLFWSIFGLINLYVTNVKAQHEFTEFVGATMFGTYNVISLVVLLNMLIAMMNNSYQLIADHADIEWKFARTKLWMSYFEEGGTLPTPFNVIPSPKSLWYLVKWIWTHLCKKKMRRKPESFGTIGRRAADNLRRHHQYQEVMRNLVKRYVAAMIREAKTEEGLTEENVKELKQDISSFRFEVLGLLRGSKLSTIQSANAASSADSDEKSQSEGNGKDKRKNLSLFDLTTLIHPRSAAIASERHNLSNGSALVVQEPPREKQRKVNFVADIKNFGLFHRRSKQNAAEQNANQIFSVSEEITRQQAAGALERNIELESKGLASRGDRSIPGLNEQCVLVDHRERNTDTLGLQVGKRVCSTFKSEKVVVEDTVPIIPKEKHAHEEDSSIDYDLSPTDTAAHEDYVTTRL
TRPC4 block: inhibitors of mouse TRPC4 channel, primary screen, Fluo4 calcium, HEK293 TRPC4beta/mu-opioid cells. AID 2247, 2010. DAMGO-evoked Fluo4 calcium flux; active compounds read low. Short transient receptor potential channel 4 (Mus musculus), Q9QUQ5. B-score at 10 µM. 300,000 tested, 0.39% active;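 active = B-score over 3 SD under the library average, no early fluorescence shift, positive overall ratio signal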
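Test system – stable TRPC4beta/mu-opioid receptor HEK293 cells · Probe or stimulus – DAMGO, a submaximal dose followed by a maximal one · Dosing – one concentration per compound · Signal – Fluo4 calcium fluorescence by kinetic imaging, 5 s 1 Hz baseline · Evaluation – per-well B score of integrated baseline-normalized Fluo4 ratio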
Platelet DG rel: inhibitors of platelet dense granule secretion, primary screen, cell-based, MLPCN, human platelets; inhibition, %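 (compounds screened at 7.5 µM in platelet-rich plasma)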; human platelet-rich plasma, SFLLRN dense granule ATP release, luminescence; AID 1663, 2009; 300,000 tested, 0.22% active;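 active = mean replicate score, as percent of positive control, at or above 50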
TRPC4 agonist: activators of mouse TRPC4 channel, primary screen, Fluo4 calcium, HEK293 TRPC4beta/mu-opioid cells; Fluo4 calcium fluorescence; active compounds read high; B-score at 10 µM; 310,000 tested, 0.49% active; AID 2237, 2010;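 active = B-score above 5 SD of library B-scores, and initial fluorescence ratio not above library mean plus 5 SD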;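 note: positive B-score marks a calcium rise read as TRPC4 activation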
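system = HEK293 cells stably co-expressing mouse TRPC4beta and mu-opioid receptor | schedule = Fluo4 dye loading 45 min at room temperature, 110 s recording | measure = B-scored integrated calcium fluorescence ratio | signal = Fluo4 calcium-sensitive dye fluorescence, kinetic, 1 Hz baseline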
TRPC6 act: mouse TRPC6 channel activators, primary screen, cell-based, HEK293, membrane potential dye. Short transient receptor potential channel 6 (Mus musculus), Q61143. HEK293-TRPC6 membrane potential dye fluorescence; active compounds read high. B-score at 10 µM. 310,000 tested, 0.13% active;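 active = B-score of the integrated fluorescence ratio above library mean plus 3 SD, and starting fluorescence ratio within library mean plus 5 SD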;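 note: higher score means more depolarization so channel activation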
TRPC4 sel inh 2: mouse TRPC4 off-target activity of TRPC6 inhibitors, second screen | shares compounds with TRPC6 inh | HEK293 TRPC4/MOR, membrane potential dye fluorescence; channel activated by saturating DAMGO dose | inhibition, % at 10 µM | 920 tested, 42% active;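 active = compounds whose fluorescence signal differed from control wells by over 3 SD, either direction, in both duplicate plates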
TRPC4 spec: mouse TRPC4 modulation by TRPC6 hits, confirmation, selectivity assay for TRPC6 inhibitor project, cell-based, HEK293 TRPC4/mu-opioid, membrane potential dye | shares compounds with TRPC6 inh | membrane potential fluorescence | 920 tested, 61% active | activity change, negative = inhibition, % at 10 µM | AID 2777, 2010;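 active = rise or fall in signal beyond 3 SD of buffer-only wells in both replicate plates, either sign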;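 note: integrated kinetic ratio of fluorescence range over baseline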
HEK293 MPD ctr 2-1: nonspecific membrane potential effects, parental HEK293, confirmation, counter-screen for TRPC6 inhibitor project, cell-based, second counter screen | 920 tested, 31% active | signal change vs control, % at 10 µM | shares compounds with TRPC6 inh | AID 2779, 2010 | parental HEK293 membrane potential dye fluorescence; maximal acetylcholine challenge after compound addition;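 active = membrane potential signal moving either way by over 3 SD of the maximum-effect control, in both duplicate plates, meaning non-specific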
HEK293 MPD ctr-1: membrane potential modulation in parental HEK293, confirmation, counter-screen for TRPC6 inhibitor project, cell-based. parental HEK293 membrane potential dye fluorescence. membrane potential signal change, % at 10 µM. 920 tested, 60% active. shares compounds with TRPC6 inh;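 active = membrane potential signal shifting up or down by more than 3 SD of buffer-only wells, on both duplicate plates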
HEK293 MPD ctr-2: parental HEK293 membrane potential modulation, confirmation, counter-screen for TRPC6 modulator project, cell-based; shares compounds with TRPC6 inh; membrane potential dye fluorescence; membrane potential signal change, % at 10 µM; 2,400 tested, 51% active; AID 488924, 2010;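 active = membrane potential signal moves up or down beyond 5 SD from buffer-only wells, on both duplicate plates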
HEK293 MPD ctr 2-2: parental HEK293 nonspecific activity of TRPC6 modulators, second screen. 2,400 tested, 14% active. inhibition, % at 10 µM. membrane potential dye fluorescence; after compound, maximal acetylcholine stimulation. shares compounds with TRPC6 inh;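 active = membrane potential signal drops by more than 5 SD from the mean control signal, in both duplicate plates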
TRPC4 ctr mod: TRPC4 modulation by TRPC6 hit compounds, confirmation, selectivity assay for TRPC6 modulator project, cell-based, HEK293 TRPC4/mu-opioid, membrane potential dye, mouse | shares compounds with TRPC6 inh | membrane potential fluorescence | percent change from control (negative = decrease, positive = increase), % at 10 µM | 2,400 tested, 69% active | AID 488927, 2010;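 active = membrane potential signal moved up or down beyond 5 SD of buffer control wells, in both duplicate plates, actives on both sides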
TRPC4 ctr inh 2: second check of whether TRPC6 modulators also affect mouse TRPC4 | shares compounds with TRPC6 inh | HEK293 TRPC4/mu-opioid, membrane potential dye fluorescence; stimulated with maximal-effect DAMGO | inhibition, % at 10 µM | 2,400 tested, 55% active | AID 488928;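 active = drop in membrane potential signal beyond 5 SD of the control wells in both duplicate plates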;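 note: TRPC4 counter screen for TRPC6 hits run under conditions tuned for TRPC6 not TRPC4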
TRPC6 inh conf: mouse TRPC6 channel inhibitors, confirmation, HEK293 cells, membrane potential dye, duplicate; shares compounds with TRPC6 inh; ACh-evoked depolarization; inhibition, % at 10 µM; 3,300 tested, 43% active; AID 488960, 2010;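 active = fluorescence ratio falls more than 5 SD below the full-stimulation control mean, in both duplicate runs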;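 note: integrated fluorescence ratio of peak minus minimum over baseline after agonist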
TRPC6 act conf: mouse TRPC6 channel activators, confirmation, HEK293 cells, membrane potential dye, duplicate. 2,800 tested, 11% active. shares compounds with TRPC6 inh. HEK293-TRPC6 membrane potential dye fluorescence, FDSS. activation, % at 10 µM;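 active = ratio signal rise beyond 5 SD above unstimulated control wells' mean, seen in both duplicate runs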
Hits are given with their value; . = inactive; / = not tested or not shown; + = active, no number. Rows were chosen to be rich in hits. Some 2.5% of all compounds tested hit in one or more screens of this group.

SMILES	TRPC6 inh	TRPC4 potent	TRPC4 block	Platelet DG rel	TRPC4 agonist	TRPC6 act	HEK293 MPD ctr-2	HEK293 MPD ctr 2-2	TRPC4 ctr mod	TRPC4 ctr inh 2	TRPC6 inh conf	TRPC6 act conf	others
O=C(NCCSc1c[nH]c2ccccc12)c1ccco1	.	.	.	.	.	.	/	/	/	/	/	/
COc1ccc(NC(=O)CSc2nnc(-c3cccs3)n2-c2ccccc2)cc1	.	.	.	.	.	.	/	/	/	/	/	/
COc1ccc2c(C)c(CC(=O)N3CCN(C(=O)C4COc5ccccc5O4)CC3)c(=O)oc2c1 (stereo unspecified)	-5.3	.	.	.	.	.	238%	.	44%	.	.	/
O=[N+]([O-])c1ccccc1Oc1ncccc1[N+](=O)[O-]	.	.	.	.	.	.	/	/	/	/	/	/
Cc1cc2nc(N3CCN(C(=O)c4cccs4)CC3)sc2cc1C	.	.	.	.	.	.	/	/	/	/	/	/
CC(NS(C)(=O)=O)C(c1cccs1)N1CCN(C)CC1 (stereo unspecified)	.	.	/	.	.	.	/	/	/	/	/	/
O=C(CN1C2=NCCN2c2ccccc21)c1ccc(Br)cc1	-5.3	.	.	.	.	.	.	.	.	72%	38%	.
CCCCCOc1ccc(CSC(=N)N)cc1[N+](=O)[O-]	-7.61	.	.	.	.	.	/	/	/	/	80.2%	.	TRPC4 sel inh 2=45.5%;TRPC4 spec=.;HEK293 MPD ctr 2-1=.;HEK293 MPD ctr-1=-130.0%
COc1ccc(N2C(=O)C3CCCN3C2c2cc(OC)c(OC)c(OC)c2)cc1 (stereo unspecified)	.	.	.	.	.	.	/	/	/	/	/	/
CC(/C=C/c1ccccc1)=N\NC(=O)Cn1nc(C)cc1C	.	.	.	.	.	.	/	/	/	/	/	/
COc1cc(OC)c2c(-c3ccccc3)cc(=O)oc2c1C(CCN1CCCC(C)C1)c1ccc(N(C)C)cc1 (stereo unspecified)	-5.9	.	.	.	.	.	.	.	.	69%	40%	.
CCCCCCN1C=CC(=C/C=C(\C#N)C(=O)OCC)C=C1	-9.6	.	.	.	61	78	+	87%	250%	.	.	566%
C#Cc1ccc([C@H]2C=C(C(=O)O)O[C@@H](OCCCCO)C2)cc1	.	.	.	.	.	.	/	/	/	/	/	/
N=c1c(C(=O)NCC2CCCO2)cc2c(=O)n3ccccc3nc2n1Cc1ccc(F)cc1 (stereo unspecified)	-6	.	.	.	.	.	.	.	-9.5%	48%	48%	.
O=C(NCc1ccco1)c1ccc2ccccc2n1	-5.1	.	.	.	.	.	.	.	.	.	44%	/
CCSc1nc(C)cc(Oc2ccc(=O)n(C)n2)n1	-8.6	.	.	.	.	.	/	/	/	/	.	.	TRPC4 sel inh 2=.;TRPC4 spec=.;HEK293 MPD ctr 2-1=.;HEK293 MPD ctr-1=.
COc1cc(/C=C/C(=O)OCC(=O)Nc2nnc(-c3ccccc3)o2)cc(OC)c1OC	.	.	.	.	.	.	/	/	/	/	/	/
Cc1ccc(NC(=O)[C@@H](CC(C)C)NC(=O)[C@@H]2Cc3ccccc3CN2)cc1	-5.1	.	.	.	.	.	.	.	.	46%	66%	.
O=C(COC(=O)C1=COCCO1)NC1CCCCC1	.	.	.	.	.	.	/	/	/	/	/	/
O=C(NCCCn1ccnc1)C1c2ccccc2Oc2ccccc21	-6	.	.	.	.	.	.	.	32%	.	.	.
CCn1c2ccccc2c2cc(/C=N/NC(=O)c3ccc(O)cc3)ccc21	.	.	.	.	.	.	/	/	/	/	/	/
CC(C)(C)c1ccc(C(=O)OCCN2CCCCC2)cc1	.	.	.	.	.	13	128%	.	26%	56%	.	66%
CN(C)C(C)(C)/C=C/C(O)(c1ccccc1)c1ccccc1	-8.04	.	.	.	.	.	/	/	/	/	54.1%	.	TRPC4 sel inh 2=.;TRPC4 spec=.;HEK293 MPD ctr 2-1=-7.0%;HEK293 MPD ctr-1=0.3%
COc1ccc(-n2cnnc2SCc2csc(-c3ccccc3)n2)cc1	-5.24	.	.	.	.	.	.	.	13.5%	.	43.0%	/
O=C(CN1CCS(=O)(=O)CC1)N/N=C/c1cccc(C(F)(F)F)c1	-5.3	.	.	.	.	.	.	.	.	.	.	.
